Test results from ChEMBL document CHEMBL1124287, “Imidazole-pyridine bioisosterism: comparison of the inotropic activities of pyridine- and imidazole-substituted 6-phenyldihydropyridazinone cardiotonics” (1988).

Tests used:
Canis familiaris [1] = experiment: Percent increase in heart rate was measured in anesthetized dogs; type: functional, Canis lupus familiaris
Outline: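 Heart rate taken from a cardiometer triggered by the femoral arterial pressure pulse, in pentobarbital-anesthetized (35 mg/kg iv), ventilated mongrel dogs (7–14 kg). Escalating iv log doses at 5-min intervals. Reported as percent change from control at the inotropic ED50 dose.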

Canis familiaris [2] = experiment: Heart contractility was measured in anesthetized dogs (iv); type: functional; details: Canis lupus familiaris
Outline: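 Mongrel dogs of either sex (7–14 kg), pentobarbital-anesthetized (35 mg/kg iv), ventilated, kept at 37–38 °C. Right-ventricular Walton-Brodie strain-gauge arch at 50 g tension. Increasing log doses given iv via femoral vein at 5-min intervals, peak response recorded. ED50 (dose for 50% contractility rise) by linear regression, mean ± SEM. Separate animal group per drug.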

Canis familiaris [3] = experiment: Percent decrease in mean arterial blood pressure was measured in anesthetized dogs; type: functional, Canis lupus familiaris
Outline: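 Pentobarbital-anesthetized (35 mg/kg iv), ventilated mongrel dogs of either sex (7–14 kg). Mean arterial pressure recorded via femoral arterial catheter and pressure transducer. Log doses given iv at 5-min intervals. Value is percent change from control at the inotropic ED50 dose.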

SMILES | Increase in HR (Canis familiaris [1]) [%] | ED50 (Canis familiaris [2]) [mg/kg] | Decrease in MAP (Canis familiaris [3]) [%]
O=C1CCC(c2ccc3c(c2)CCC(=O)N3)=NN1 | 13.2 | 0.0032 | 16.1
O=C1CCC(c2ccc(-n3ccnc3)cc2)=NN1 [IMAZODAN] | 16.9 | 0.0501 | 28.4
O=C1CCC(c2ccc3c(c2)CCCN3)=NN1 | 37 | – | 12
O=C1CCC(c2ccccc2)=NN1 | 39.1 | 6.33 | 24.9
O=C1CCC(c2ccc(-c3cccnc3)cc2)=NN1 | 7.5 | 0.0194 | 12.7
O=C1CCC(c2ccc(-c3ccncc3)cc2)=NN1 | 19.1 | 0.146 | 29.9
O=C1CCC(c2ccc(-c3ccccc3)cc2)=NN1 | 18.8 | 0.513 | 20.9
CC(=O)Nc1ccc(C2=NNC(=O)CC2)cc1 | 8.8 | 0.0113 | 15.1
